ChEMBL document CHEMBL4411315, “Discovery of Novel Dual Histone Deacetylase and Mammalian Target of Rapamycin Target Inhibitors as a Promising Strategy for Cancer Therapy” (J Med Chem, 2019)

Legend:
Histone deacetylase 1 = Histone deacetylase 1 (Homo sapiens, UniProt Q13547); test: Inhibition of recombinant full length HDAC1 (unknown origin) using Ac-peptide-AMC as substrate preincubated for 15 mins followed by substrate addition and measured after 1 hr by fluorescence assay
MM1.S [1] = test: Induction of apoptosis in human MM1S cells assessed as late apoptotic cells at 10 nM after 48 hrs by Annexin V-FITC/propidium iodide staining-based flow cytometric analysis (reference value: 0.42%); type: functional
MM1.S [2] = test: Induction of apoptosis in human MM1S cells assessed as late apoptotic cells at 20 nM after 48 hrs by Annexin V-FITC/propidium iodide staining-based flow cytometric analysis (reference value: 0.42%); type: functional
MM1.S [3] = test: Induction of apoptosis in human MM1S cells assessed as late apoptotic cells at 80 nM after 48 hrs by Annexin V-FITC/propidium iodide staining-based flow cytometric analysis (reference value: 0.42%); type: functional
MM1.S [4] = test: Induction of apoptosis in human MM1S cells assessed as viable cells at 320 nM after 48 hrs by Annexin V-FITC/propidium iodide staining-based flow cytometric analysis (reference value: 98.9%); type: functional; details: read-out: Activity
[5] = molecular target: Histone deacetylase 1/2/3 (Homo sapiens) (UniProt Q13547+O15379+Q92769); test: Inhibition of HDAC1/2/3 in human MV4-11 cells assessed as increase in H3 acetylation after 6 hrs by Western blot analysis; type: cell-based
In short: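 MV4-11 cells treated 6 h at 0.01, 0.1 or 1 μM. Whole-cell protein extracted in RIPA buffer and quantified by BCA. 30 μg protein run on SDS-PAGE and transferred to PVDF. Blocked 1 h in 5% milk, primary antibody overnight at 4 °C, HRP secondary 1 h, ECL detection. Acetyl-histone H3 and acetyl-α-tubulin probed, with GAPDH as loading control.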

Sequence of Histone deacetylase 1 (Q13547 whole entry): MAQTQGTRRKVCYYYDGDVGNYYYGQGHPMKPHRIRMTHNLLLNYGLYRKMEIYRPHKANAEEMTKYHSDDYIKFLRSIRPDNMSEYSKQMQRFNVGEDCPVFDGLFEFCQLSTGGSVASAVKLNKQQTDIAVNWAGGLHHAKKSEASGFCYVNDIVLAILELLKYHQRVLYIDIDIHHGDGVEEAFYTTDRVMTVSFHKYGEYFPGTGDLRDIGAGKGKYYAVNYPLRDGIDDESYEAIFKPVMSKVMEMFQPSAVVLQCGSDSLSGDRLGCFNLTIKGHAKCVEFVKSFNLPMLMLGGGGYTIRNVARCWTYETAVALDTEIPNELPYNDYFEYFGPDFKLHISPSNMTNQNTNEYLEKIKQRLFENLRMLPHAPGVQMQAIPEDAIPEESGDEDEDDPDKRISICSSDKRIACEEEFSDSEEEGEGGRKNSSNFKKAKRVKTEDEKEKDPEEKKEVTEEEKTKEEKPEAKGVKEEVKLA

Compound: C[C@@H]1CN(C(=O)Nc2ccc(-c3nc(N4CCOCC4)c4cnn(CCCCCCC(=O)NO)c4n3)cc2)CCO1
- IC50 (Histone deacetylase 1): 0.19 nM
- Activity (MM1.S [1]): 1.49%
- Activity (MM1.S [2]): 4.78%
- Activity (MM1.S [3]): 40.5%
- viability at 0.32 µM (MM1.S [4]): 3.68%
- inhibition [5]: Dose-dependent effect
